Experimental data taken from ChEMBL document CHEMBL3399929 (Bioorg Med Chem, 2015).
Converted amounts (≈) assume the structure as drawn. The source made the active and inactive calls. No cut-off for these calls is given here.

What was measured:
[1] = Inhibition of Mycobacterium smegmatis TMC 607 ATP synthase incubated for 10 mins prior to NADH addition measured after 1 hr by luminescence assay; parameters: species or system Mycolicibacterium smegmatis
[2] = tested on: Mycobacterium tuberculosis; test: Antimycobacterial activity against Mycobacterium tuberculosis H37Rv after 4 weeks by agar dilution assay; format: functional; details: for MIC: Mycobacterium tuberculosis, H37Rv, 672 h, read-out: MIC100
Method in brief: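 Agar dilution method. DMSO stocks (5 mg/mL) were serially diluted in DMSO, and 0.1 mL of each was mixed into 1.9 mL Middlebrook 7H10 agar with OADC and set as slants. Each tube received about 10^5 bacilli from a 3-week Lowenstein–Jensen culture suspended in saline with 0.05% Tween-80. Tubes were incubated at 37 °C for 4 weeks. MIC was the lowest concentration with no visible growth.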

[3] = tested on: Mycobacterium tuberculosis; test: Bactericidal activity against non-replicating Mycobacterium tuberculosis H37Rv Wayne model under hypoxic/oxygen depleted conditions assessed as log reduction after 4 days by serial dilution assay; format: functional
Method in brief: (§1)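 Wayne hypoxia model. A mid-log 7H9 culture was diluted to about 10^5 cfu/mL, and 10 mL was sealed in 20 mL headspace vials. Vials were stirred slowly at 37 °C for 20–22 days, until methylene blue indicator (1.5 µg/mL) decolorized. Drug was then injected through the septum, and vials were incubated 4 more days at 37 °C. Tests were run in duplicate, with CFU counted on 7H10 agar plates.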

[4] = tested on: Mycobacterium tuberculosis; test: Bactericidal activity against non-replicating Mycobacterium tuberculosis H37Rv Wayne model under hypoxic/oxygen depleted conditions assessed as log reduction at 5 ug/ml after 4 days by serial dilution assay; format: functional; method in brief: as §1
[5] = tested on: Mycolicibacterium smegmatis; test: Inhibition of Mycobacterium smegmatis TMC 607 ATP synthase at 0.3 uM incubated for 10 mins prior to NADH addition measured after 1 hr by luminescence assay
Method in brief: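 Inverted membrane vesicles from M. smegmatis were diluted to 100 µg protein/mL in 50 mM MOPS pH 7.5 with 10 mM MgCl2. Vesicles were preincubated with compound for 10 min at room temperature with stirring, then given 2.5 mM NADH for 1 min. The reaction was started with 1 mM ADP plus 10 mM potassium phosphate and run for 1 h. It was quenched with EDTA/TCA, and ATP was read by luciferase luminescence.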

[6] = tested on: Mycobacterium tuberculosis H37Rv; test: Inhibition of Mycobacterium tuberculosis H37Rv ATP synthase assessed as reduction in total ATP content at 0.5 ug/ml after 18 hrs by bead-vortexing settling method
Method in brief: (§2)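 H37Rv was declumped by bead-vortexing and settling, adjusted to McFarland 1, then diluted 100-fold. Portions of 1 mL in tubes with 0.5 mm glass beads were exposed to compound for 18 h at 37 °C. Samples were heated 8–10 min, chilled on ice, and bead-beater lysed. Cleared lysate ATP was measured by luciferase assay.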

[7] = Cytotoxicity against African green monkey Vero cells after 72 hrs yb resazurin assay; format: cell-based; details: chlorocebus sabaeus
Method in brief: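 Vero cells were seeded overnight in RPMI with 10% heat-inactivated FBS at 37 °C, 5% CO2. Cells were exposed in triplicate to concentrations from 100 to 1.56 µg/mL for 72 h. Resazurin (0.1%) was then added for 4–5 h, and fluorescence was read at ex 530/em 590 nm. CC50 was derived from the fluorescence plot.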

[8] = Selectivity index, ratio of CC50 for African green monkey Vero cells to MIC100 for Mycobacterium tuberculosis H37Rv; format: toxicity, cell-based; details: read-out: Selectivity Index
Method in brief: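 Selectivity index is CC50 from the Vero resazurin assay divided by the agar-dilution MIC against H37Rv.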

[9] = Cytotoxicity against mouse bone marrow macrophages […]; format: cell-based; details: macrophage
Cryptococcus neoformans = test: Antifungal activity against Cryptococcus neoformans at 50 ug/ml; format: functional, organism-based
[10] = tested on: Mycobacterium tuberculosis; test: Bactericidal activity against non-replicating Mycobacterium tuberculosis H37Rv Wayne model under hypoxic/oxygen depleted conditions assessed as log reduction at 100 ug/ml after 4 days by serial dilution assay; format: functional; method in brief: as §1
Pseudomonas aeruginosa = test: Antibacterial activity against Pseudomonas aeruginosa ATCC BAA-427 at 50 ug/ml; format: functional, organism-based
[11] = Selectivity ratio of IC50 for Mycobacterium smegmatis TMC 607 ATP synthase to IC50 for Swiss mouse liver ATP synthase
[12] = tested on: Mycobacterium tuberculosis; test: Bactericidal activity against non-replicating Mycobacterium tuberculosis H37Rv Wayne model under hypoxic/oxygen depleted conditions assessed as log reduction at 10 ug/ml after 4 days by serial dilution assay; format: functional; method in brief: as §1
Candida albicans = test: Antifungal activity against Candida albicans at 50 ug/ml; format: functional, organism-based
Klebsiella pneumoniae = test: Antibacterial activity against Klebsiella pneumoniae ATCC 27736 at 50 ug/ml; format: functional, organism-based
Candida parapsilosis = test: Antifungal activity against Candida parapsilosis ATCC 22019 at 50 ug/ml; format: functional, organism-based
[13] = tested on: Mycobacterium tuberculosis H37Rv; test: Inhibition of Mycobacterium tuberculosis H37Rv ATP synthase assessed as reduction in total ATP content at 12.5 ug/ml after 18 hrs by bead-vortexing settling method; method in brief: as §2
[14] = tested on: Trichophyton mentagrophytes; test: Antifungal activity against Trichophyton mentagrophytes at 50 ug/ml; format: functional, organism-based
[15] = tested on: Mycobacterium tuberculosis H37Rv; test: Inhibition of Mycobacterium tuberculosis H37Rv ATP synthase assessed as reduction in total ATP content at 50 ug/ml after 18 hrs by bead-vortexing settling method; method in brief: as §2
Escherichia coli = test: Antibacterial activity against Escherichia coli ATCC 9637 at 50 ug/ml; format: functional, organism-based
Aspergillus fumigatus = test: Antifungal activity against Aspergillus fumigatus at 50 ug/ml; format: functional, organism-based
Staphylococcus aureus = test: Antibacterial activity against Staphylococcus aureus ATCC 25923 at 50 ug/ml; format: functional, organism-based
Sporothrix schenckii = test: Antifungal activity against Sporothrix schenckii at 50 ug/ml; format: functional, organism-based
[16] = Inhibition of Swiss mouse liver ATP synthase after 1 hr
Method in brief: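 Liver mitochondria came from an overnight-fasted adult Swiss mouse, isolated by differential centrifugation in sucrose/Tris-MOPS/EGTA buffer pH 7.4 and assayed the same day. Mitochondria (100 µg) were stirred at room temperature with 100 µM compound in Tris/HCl, sucrose, 5 mM MgCl2 and 100 µM diadenosine pentaphosphate, pH 7.4. The reaction was started with 1 mM ADP, 20 mM Pi and 50 mM succinate, stopped after 1 h with EDTA-TCA, and ATP was read by luciferase.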

## CCN(CC)Cc1cc(N(c2cc(C)nc3cc(Cl)ccc23)S(=O)(=O)c2cccs2)ccc1O
[1]; read-out: IC50
  IC50: 1570 nM

## CCN(CC)Cc1cc(N(c2cc(C)nc3cc(Cl)ccc23)S(=O)(=O)c2cc(C)cc(C)c2)ccc1O
[1]; read-out: IC50
  IC50: 1830 nM

## CCN(CC)Cc1cc(N(c2cc(C)nc3cc(Cl)ccc23)S(=O)(=O)c2ccc(Cl)c(Cl)c2)ccc1O
[1]; read-out: IC50
  IC50: 1260 nM

## CCN(CC)Cc1cc(N(c2cc(C)nc3cc(Cl)ccc23)S(=O)(=O)c2cccc3cccnc23)ccc1O
[1]; read-out: IC50
  IC50: 1850 nM

## CCN(CC)Cc1cc(N(c2cc(C)nc3cc(Cl)ccc23)S(=O)(=O)c2ccc(C#N)cc2)ccc1O
[1]; read-out: IC50
  IC50: 740 nM
[2]
  MIC: > 12.5 µg/mL

## NNC(=O)c1ccncc1 [ISONIAZID]
[3]; Mycobacterium tuberculosis, H37Rv, 96 h, read-out: MIC100
  MIC: ≤ 0.12 µg/mL
[1]
  IC50: Not Active
[2]
  MIC: 0.1 µg/mL (≈ 0.729 µM)
[4]
  log10CFU/ml: 0.21
[5]
  inhibition: 0%
[6]
  inhibition: 78.5%

## CCN(CC)Cc1cc(Nc2cc(C)nc3cc(Cl)ccc23)ccc1O
[1]; read-out: IC50
  IC50: 5450 nM
[2]
  MIC: > 50 µg/mL

## CCN(CC)Cc1cc(N(c2cc(C)nc3cc(Cl)ccc23)S(=O)(=O)c2ccc([N+](=O)[O-])cc2)ccc1O
[1]; read-out: IC50
  IC50: 390 nM
[2]
  MIC100: 6.25 µg/mL (≈ 11.3 µM)
[7]
  CC50 at 72 h: 55 µg/mL (≈ 99.1 µM)
[8]
  selectivity ratio: 18

## CCN(CC)Cc1cc(N(c2cc(C)nc3cc(Cl)ccc23)S(=O)(=O)c2ccc(Cl)cc2)ccc1O
[9]
  Activity: Non-toxic
[1]; read-out: IC50
  IC50: 530 nM
[2]
  MIC100: 6.25 µg/mL (≈ 11.5 µM)
[7]
  CC50 at 72 h: > 300 µg/mL
[8]
  selectivity ratio: > 48

## CCN(CC)Cc1cc(N(c2cc(C)nc3cc(Cl)ccc23)S(=O)(=O)c2ccc(Cl)cc2Cl)ccc1O
[3]
  MIC100: 3.12 µg/mL (≈ 5.39 µM)
Cryptococcus neoformans
  Activity: inactive
[10]
  log10CFU/ml: 1.64
Pseudomonas aeruginosa
  Activity: inactive
[11]
  Ratio IC50: > 155
[9]
  Activity: Non-toxic
[1]; read-out: IC50
  IC50: 630 nM
[2]
  MIC100: 3.12 µg/mL (≈ 5.39 µM)
[7]
  CC50 at 72 h: > 300 µg/mL
[8]
  selectivity ratio: > 48
[12]
  log10CFU/ml: 0.79
Candida albicans
  Activity: inactive
Klebsiella pneumoniae
  Activity: inactive
Candida parapsilosis
  Activity: inactive
[13]
  inhibition: 54%
[14]
  Activity: inactive
[15]
  inhibition: 26%
Escherichia coli
  Activity: inactive
Aspergillus fumigatus
  Activity: inactive
Staphylococcus aureus
  Activity: inactive
Sporothrix schenckii
  Activity: inactive
[16]
  IC50: > 100000 nM

## CCN(CC)Cc1cc(N(c2cc(C)nc3cc(Cl)ccc23)S(=O)(=O)[C@@]23CCC(CC2=O)C3(C)C)ccc1O
[1]; read-out: IC50
  IC50: 3410 nM
